Results from ChEMBL document CHEMBL1123435, “Synthesis of 11H-pyridocarbazoles and derivatives. Comparison of their DNA binding and antitumor activity with those of 6H- and 7H-pyridocarbazoles” (1986).

Test system: Calf thymus DNA
Assay: Binding affinity towards calf thymus DNA, at pH 5
Assay type: nucleic-acid assay
Conditions: Bos taurus
Method in brief: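 Affinity for sonicated calf thymus DNA determined by ethidium bromide competition by fluorescence. Four cells were run together: buffer, DNA (1.5 μg/mL), and drug at 3 and 6 μg/mL plus DNA. Ethidium bromide (50 μg/mL of buffer) was added in aliquots, and apparent constants were derived from Scatchard plots of competition. Where a ligand fluoresces strongly when bound, direct fluorometric titration was used instead.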

| Compound | K app [M⁻¹] |
| --- | --- |
| C[n+]1ccc2c(ccc3c4ccccc4[nH]c23)c1.[I-] | 20000 |
| COc1ccc2[nH]c3c4c[n+](C)ccc4c(C)cc3c2c1 | 100000 |
| COc1ccc2[nH]c3c(ccc4c3ccc[n+]4C)c2c1 | 60000 |
| Cc1cc2c3ccccc3[nH]c2c2c[n+](C)ccc12.[I-] | 100000 |
| COc1ccc2[nH]c3c(ccc4cccnc43)c2c1 | 100000 |
| CC(=O)[O-].Cc1c2cc[n+](C)cc2c(C)c2c1[nH]c1ccccc12 | 230000 |
| C[n+]1ccc2ccc3[nH]c4ccc(O)cc4c3c2c1.[I-] | 180000 |
| c1cnc2c(c1)ccc1c3ccccc3[nH]c12 | 100000 |
| CC(=O)[O-].Cc1c2cc[n+](C)cc2c(C)c2c1[nH]c1ccc(O)cc12 [ELLIPTINIUM ACETATE] | 1.3e+06 |
| COc1ccc2[nH]c3c4cc[n+](C)cc4ccc3c2c1.[I-] | 25000 |
| C[n+]1cccc2c3[nH]c4ccc(O)cc4c3ccc21.[I-] | 100000 |
| COc1ccc2[nH]c3ccc4cc[n+](C)cc4c3c2c1.[I-] | 300000 |
| Cl.Oc1ccc2[nH]c3c(ccc4cccnc43)c2c1 | 20000 |
| Cc1cc2c3cc(O)ccc3[nH]c2c2c[n+](C)ccc12.[I-] | 1e+06 |
| C[n+]1cccc2c3[nH]c4ccccc4c3ccc21.[I-] | 10000 |

Test system: L1210
Assay: Inhibitory activity against L1210 cell culture
Assay type: functional
Conditions: Mus musculus, read-out: ED50 (the source's name)
Method in brief: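 L1210 cells in exponential growth (1 × 10⁵/mL) were held for 24 h at 37 °C in RPMI 1640 with 10% fetal calf serum across a range of drug concentrations. Total cells were counted electronically. Duplicate treated cultures were expressed as a percentage of triplicate untreated controls. ED50 came from linear regression of percent residual cells against concentration on a semilog scale.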

| Compound | EC50 [mg/L] |
| --- | --- |
| C[n+]1ccc2c(ccc3c4ccccc4[nH]c23)c1.[I-] | > 1 |
| Cc1cc2c3ccccc3[nH]c2c2c[n+](C)ccc12.[I-] | > 1 |
| CC(=O)[O-].Cc1c2cc[n+](C)cc2c(C)c2c1[nH]c1ccccc12 | 0.544 |
| C[n+]1ccc2ccc3[nH]c4ccc(O)cc4c3c2c1.[I-] | 0.12 |
| CC(=O)[O-].Cc1c2cc[n+](C)cc2c(C)c2c1[nH]c1ccc(O)cc12 [ELLIPTINIUM ACETATE] | 0.06 |
| COc1ccc2[nH]c3c4cc[n+](C)cc4ccc3c2c1.[I-] | > 1 |
| C[n+]1cccc2c3[nH]c4ccc(O)cc4c3ccc21.[I-] | > 1 |
| COc1ccc2[nH]c3ccc4cc[n+](C)cc4c3c2c1.[I-] | 0.38 |
| Cl.Oc1ccc2[nH]c3c(ccc4cccnc43)c2c1 | > 1 |
| Cc1cc2c3cc(O)ccc3[nH]c2c2c[n+](C)ccc12.[I-] | > 1 |
| C[n+]1cccc2c3[nH]c4ccccc4c3ccc21.[I-] | > 1 |

Test system: L1210
Assay: Dose required to inhibit the cloning efficiency to a factor of 0.37 after 24-h exposure to the drug
Assay type: functional
Conditions: Mus musculus, L1210, 24 h
Method in brief: (§1)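 Exponentially growing L1210 cells (1 × 10⁵/mL) in RPMI 1640 with 10% fetal calf serum were exposed to the drug for 24 h at 37 °C. They were then diluted to 250 and 500 cells/mL and plated in Noble agar. After 14 days at 37 °C in 5% CO2, colonies >0.2 mm were counted, in triplicate per concentration. CE37 (cloning efficiency reduced to 0.37) was read from dose-response curves.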

| Compound | EC37 [µg/mL] |
| --- | --- |
| C[n+]1ccc2c(ccc3c4ccccc4[nH]c23)c1.[I-] | > 1 |
| Cc1cc2c3ccccc3[nH]c2c2c[n+](C)ccc12.[I-] | > 1 |
| CC(=O)[O-].Cc1c2cc[n+](C)cc2c(C)c2c1[nH]c1ccc(O)cc12 [ELLIPTINIUM ACETATE] | 0.013 |
| COc1ccc2[nH]c3c4cc[n+](C)cc4ccc3c2c1.[I-] | > 1 |
| C[n+]1cccc2c3[nH]c4ccc(O)cc4c3ccc21.[I-] | > 1 |
| Cl.Oc1ccc2[nH]c3c(ccc4cccnc43)c2c1 | > 1 |
| Cc1cc2c3cc(O)ccc3[nH]c2c2c[n+](C)ccc12.[I-] | > 1 |
| C[n+]1cccc2c3[nH]c4ccccc4c3ccc21.[I-] | > 1 |

Test system: L1210
Assay: Dose required to inhibit the cloning efficiency to a factor of 0.37 after 24-h exposure to the drug in L1210 cell
Assay type: functional
Conditions: Mus musculus, L1210, 24 h
Method in brief: as §1

| Compound | EC37 [µg/mL] |
| --- | --- |
| CC(=O)[O-].Cc1c2cc[n+](C)cc2c(C)c2c1[nH]c1ccccc12 | 0.4 |
